Laboratory results from ChEMBL document CHEMBL1153465, “C5-Modified nucleosides exhibiting anticancer activity” (Bioorg Med Chem Lett, 2009).

Assays:
Format in all cases: functional
NCI-H23 [1] = assay: Cytotoxicity against human NCI-H23 cells at 10 uM by SRB assay
How it was run: (§1)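 Growth inhibition measured at one fixed test concentration by sulforhodamine B assay. Cells were kept in RPMI 1640 plus 5% fetal bovine serum at 37 °C under humidified 5% CO₂. Adriamycin served as positive control. Results are given as […] of cancer cell growth.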

MDA-MB-231 [2] = assay: Cytotoxicity against human MDA-MB-231 cells at 10 uM by SRB assay; how it was run: as §1
PC-3 [3] = assay: Cytotoxicity against human PC3 cells at 10 uM by SRB assay; how it was run: as §1
HCT-15 [4] = assay: Cytotoxicity against human HCT15 cells at 10 uM by SRB assay; how it was run: as §1
ACHN = assay: Cytotoxicity against human ACHN cells by SRB assay
NUGC-3 = assay: Cytotoxicity against human NUGC3 cells by SRB assay
NCI-H23 [5] = assay: Cytotoxicity against human NCI-H23 cells by SRB assay
PC-3 [6] = assay: Cytotoxicity against human PC3 cells by SRB assay
HCT-15 [7] = assay: Cytotoxicity against human HCT15 cells by SRB assay
MDA-MB-231 [8] = assay: Cytotoxicity against human MDA-MB-231 cells by SRB assay

Structure (SMILES) | growth, % of control at 10 µM (NCI-H23 [1]) | growth, % of control at 10 µM (MDA-MB-231 [2]) | growth, % of control at 10 µM (PC-3 [3]) | growth, % of control at 10 µM (HCT-15 [4]) | GI50 (ACHN) | GI50 (NUGC-3) | GI50 (NCI-H23 [5]) | GI50 (PC-3 [6]) | GI50 (HCT-15 [7]) | GI50 (MDA-MB-231 [8])
CC(C)(C)c1ccc(Cn2cc(-c3cn([C@H]4C[C@H](O)[C@@H](CO)O4)c(=O)[nH]c3=O)nn2)cc1 | 95% | 106% | 92.3% | 96.9% |  |  |  |  |  | 
COc1cccc2c1C(=O)c1c(O)c3c(c(O)c1C2=O)C[C@@](O)(C(=O)CO)C[C@@H]3O[C@H]1C[C@H](N)[C@H](O)[C@H](C)O1 [DOXORUBICIN] |  |  |  |  | 410 nM | 250 nM | 510 nM | 730 nM | 1640 nM | 610 nM
CC(=O)OC[C@H]1O[C@@H](n2cc(-c3cc(-c4ccc(C(C)(C)C)cc4)no3)c(=O)[nH]c2=O)C[C@@H]1OC(C)=O | 112% | 69.3% | 27.5% | 53.8% |  |  |  |  |  | 
CC(=O)OC[C@H]1O[C@@H](n2cc(-c3cn(Cc4ccc(C(C)C)cc4)nn3)c(=O)[nH]c2=O)C[C@@H]1OC(C)=O | 86.7% | 98.1% | 91.3% | 96.5% |  |  |  |  |  | 
CCCCCc1cc(-c2cn([C@H]3C[C@H](OC(C)=O)[C@@H](COC(C)=O)O3)c(=O)[nH]c2=O)on1 | 88.9% | 91.5% | 93.9% | 98.7% |  |  |  |  |  | 
CCCc1cc(-c2cn([C@H]3C[C@H](OC(C)=O)[C@@H](COC(C)=O)O3)c(=O)[nH]c2=O)on1 | 96.9% | 102% | 88.1% | 98.8% |  |  |  |  |  | 
CC(C)(C)c1ccc(-c2cc(-c3cn([C@H]4C[C@H](O)[C@@H](CO)O4)c(=O)[nH]c3=O)on2)cc1 | 98.9% | 102% | 87.9% | 79.8% |  |  |  |  |  | 
O=c1[nH]c(=O)n([C@H]2C[C@H](O)[C@@H](CO)O2)cc1-c1cn(Cc2ccccc2)nn1 | 97.5% | 103% | 92.1% | 88.3% |  |  |  |  |  | 
CC(=O)OC[C@H]1O[C@@H](n2cc(-c3cc(C)no3)c(=O)[nH]c2=O)C[C@@H]1OC(C)=O | 101% | 106% | 92.4% | 102% |  |  |  |  |  | 
CCCCCCCCc1cc(-c2cn([C@H]3C[C@H](O)[C@@H](CO)O3)c(=O)[nH]c2=O)on1 | 120% | 96.7% | 77.3% | 88.2% |  |  |  |  |  | 
CC(=O)OC[C@H]1O[C@@H](n2cc(-c3cn(Cc4ccc(C(C)(C)C)cc4)nn3)c(=O)[nH]c2=O)C[C@@H]1OC(C)=O | 106% | 105% | 90.4% | 94.2% |  |  |  |  |  | 
CC(=O)OC[C@H]1O[C@@H](n2cc(-c3cc(-c4ccccc4)no3)c(=O)[nH]c2=O)C[C@@H]1OC(C)=O | 91.4% | 95% | 85.5% | 92.2% |  |  |  |  |  | 
CCc1ccc(Cn2cc(-c3cn([C@H]4C[C@H](OC(C)=O)[C@@H](COC(C)=O)O4)c(=O)[nH]c3=O)nn2)cc1 | 77.2% | 97.7% | 91.2% | 88% |  |  |  |  |  | 
CC(=O)OC[C@H]1O[C@@H](n2cc(-c3cn(Cc4ccccc4)nn3)c(=O)[nH]c2=O)C[C@@H]1OC(C)=O | 98.2% | 102% | 92.1% | 92.3% |  |  |  |  |  | 
CCc1ccc(-c2cc(-c3cn([C@H]4C[C@H](OC(C)=O)[C@@H](COC(C)=O)O4)c(=O)[nH]c3=O)on2)cc1 | 92.7% | 97.4% | 62.8% | 92.2% |  |  |  |  |  | 
CCCCc1ccc(-c2cc(-c3cn([C@H]4C[C@H](OC(C)=O)[C@@H](COC(C)=O)O4)c(=O)[nH]c3=O)on2)cc1 | 97.4% | 72.2% | 30.4% | 71.4% |  |  |  |  |  | 
CC(=O)OC[C@H]1O[C@@H](n2cc(-c3cc(-c4ccc(C(C)C)cc4)no3)c(=O)[nH]c2=O)C[C@@H]1OC(C)=O | 108% | 83.2% | 50.3% | 80.9% |  |  |  |  |  | 
